In ChEMBL document CHEMBL4330068, “Design, synthesis and evaluation of pentacycloundecane and hexacycloundecane propargylamine derivatives as multifunctional neuroprotective agents” (Eur J Med Chem, 2019):
Values belong to the compound of their own block, whether it stands above or below them. The source made the active and inactive calls. The rule behind the calls is not given here.

Assays:
[1] = target: Glutamate [NMDA] receptor (Homo sapiens) (UniProt Q05586+Q12879+Q13224+O15399+O60391+Q14957+Q8TCU5); experiment: Antagonist activity at NMDA receptor in human SH-SY5Y cells assessed as reduction in NMDA/glycine-stimulated calcium influx at 10 uM preincubated for 30 mins in presence of Mag-Fura-2/AM dye followed by NMDA/glycine stimulation and measured over 35 secs by fluorescence assay (reference value: 100%); assay type: cell-based
Method in brief: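 SH-SY5Y cells loaded with ratiometric Ca indicator Mag-Fura-2/AM, incubated with compound at 10 µM for 30 min at 37 °C, then stimulated with concentrated NMDA/glycine solution; fluorescence change from cytosolic Ca rise read on plate reader. % NMDAr inhibition calculated relative to MK-801 (10 µM); DMSO vehicle. Mean of at least 9 independent experiments.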

[2] = target: Voltage-gated L-type calcium channel (Homo sapiens, UniProt Q13936+Q13698+Q01668+O60840); experiment: Inhibition of voltage-dependent L-type calcium channel in human SH-SY5Y cells assessed as reduction in KCl-stimulated calcium influx at 100 uM preincubated for 30 mins in presence of Mag-Fura-2/AM dye followed by KCl stimulation and measured over 35 secs by fluorescence assay; assay type: cell-based; settings: 35 s
[3] = target: T1, Amine oxidase [flavin-containing] B (Homo sapiens, UniProt P27338); experiment: Inhibition of recombinant human MAO-B using kynuramine as substrate after 20 mins by fluorescence assay relative to control
T1 sequence (P27338 whole entry): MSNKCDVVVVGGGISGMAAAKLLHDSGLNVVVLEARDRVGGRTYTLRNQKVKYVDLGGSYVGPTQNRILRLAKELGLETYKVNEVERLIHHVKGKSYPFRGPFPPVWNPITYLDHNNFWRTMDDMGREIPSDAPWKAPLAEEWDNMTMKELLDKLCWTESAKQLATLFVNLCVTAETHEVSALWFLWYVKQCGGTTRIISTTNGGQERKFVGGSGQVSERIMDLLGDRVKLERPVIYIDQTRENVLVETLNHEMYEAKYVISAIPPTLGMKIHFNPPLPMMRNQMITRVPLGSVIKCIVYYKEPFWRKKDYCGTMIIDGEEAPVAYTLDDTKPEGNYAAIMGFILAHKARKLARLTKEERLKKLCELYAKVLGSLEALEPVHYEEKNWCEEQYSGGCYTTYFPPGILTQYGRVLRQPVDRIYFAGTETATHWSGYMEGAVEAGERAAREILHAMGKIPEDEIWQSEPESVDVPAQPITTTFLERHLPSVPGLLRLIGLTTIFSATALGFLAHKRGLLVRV
Method in brief: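 Recombinant human MAO-B oxidises kynuramine. The product, 4-hydroxyquinoline, is read by fluorescence in the supernatant (excitation 310 nm, emission 400 nm).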

[4] = tested on: SH-SY5Y; experiment: Neuroprotective activity in human SH-SY5Y cells assessed as reduction in MPP+ induced cytotoxicity at 5 to 10 uM preincubated for 2 hrs followed by MPP+ addition measured after 48 hrs by MTT assay; assay type: functional, cell-based
[5] = tested on: SH-SY5Y; experiment: Neuroprotective activity in human SH-SY5Y cells assessed as reduction in MPP+ induced cytotoxicity by measuring cell viability at 1 uM preincubated for 2 hrs followed by MPP+ addition and measured after 48 hrs by MTT assay (reference value: 45%); assay type: functional
[6] = target: T2, Amine oxidase [flavin-containing] A (Homo sapiens, UniProt P21397); experiment: Inhibition of recombinant human MAO-A using kynuramine as substrate after 20 mins by fluorescence assay
T2 sequence (P21397 whole entry): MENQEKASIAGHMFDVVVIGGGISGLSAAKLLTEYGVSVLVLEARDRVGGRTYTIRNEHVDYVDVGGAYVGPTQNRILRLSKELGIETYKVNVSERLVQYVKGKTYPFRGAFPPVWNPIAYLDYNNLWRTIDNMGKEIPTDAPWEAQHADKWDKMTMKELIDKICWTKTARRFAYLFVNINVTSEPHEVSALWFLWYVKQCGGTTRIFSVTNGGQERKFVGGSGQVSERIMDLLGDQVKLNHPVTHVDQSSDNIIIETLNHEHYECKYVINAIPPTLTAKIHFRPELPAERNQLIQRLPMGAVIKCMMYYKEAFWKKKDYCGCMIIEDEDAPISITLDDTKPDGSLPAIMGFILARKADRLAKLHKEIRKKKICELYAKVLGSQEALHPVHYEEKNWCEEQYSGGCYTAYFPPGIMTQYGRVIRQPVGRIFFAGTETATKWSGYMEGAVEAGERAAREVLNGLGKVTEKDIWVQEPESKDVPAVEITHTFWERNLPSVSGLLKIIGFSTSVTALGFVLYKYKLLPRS

[7] = Cytotoxicity against human SH-SY5Y cells assessed as cell viability at 10 uM after 48 hrs by MTT assay (reference value: 100%); assay type: cell-based; settings: read-out: Activity
Method in brief: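 SH-SY5Y cells exposed to compound at 10, 50 or 100 µM for 48 h; viability by MTT, read spectrophotometrically. DMSO vehicle-treated cells set as 100% viability. Mean ± SEM, n = 3 with four fields per repeat; ANOVA.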

[8] = target: T1, Amine oxidase [flavin-containing] B; experiment: Inhibition of recombinant human MAO-B using kynuramine as substrate after 20 mins by fluorescence assay
[9] = target: T2, Amine oxidase [flavin-containing] A; experiment: Irreversible inhibition of recombinant human MAO-A at 2 times IC50 preincubated up to 60 mins followed by kynuramine substrate addition and measured after 20 mins by fluorescence assay
Method in brief: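 Recombinant human MAO-A is preincubated with inhibitor for 0, 15, 30 or 60 min, then the kynuramine reaction is started. Residual oxidation rate is read as 4-hydroxyquinoline fluorescence (RFU). Results are the mean of three independent experiments.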

[10] = target: T1, Amine oxidase [flavin-containing] B; experiment: Reversible inhibition of recombinant human MAO-B at 2 times IC50 preincubated up to 60 mins followed by kynuramine substrate addition and measured after 20 mins by fluorescence assay

Compound: C#CCNCc1ccc(C/N=C2/C3C4CC5C6C4C2C6C2(OCCO2)C53)cc1 (stereo unspecified)
inhibition [1]: 88.3%

Compound: C#CCN1C2C3C4CC5C6C4C2C6C1(O)C53 (stereo unspecified)
inhibition [1]: 4%
inhibition (INH) [2]: Not Active
inhibition (INH) [3]: 6%

Compound: NCc1ccc(C/N=C2/C3C4CC5C6C4C2C6C2(OCCO2)C53)cc1 (stereo unspecified)
inhibition [1]: 49.5%

Compound: NCc1ccc(CN2C3C4C5CC6C7C5C3C7C2(O)C64)cc1 (stereo unspecified)
inhibition [1]: 59%
Activity [4]: Active
Activity [5]: 46%
IC50 [6]: > 100 µM
viability at 48 h, 10 µM [7]: 107%
IC50 [8]: > 100 µM

Compound: c1cc(C/N=C2\C3C4CC5C6C4C2C6C2(OCCO2)C53)ccc1C/N=C1/C2C3CC4C5C3C1C5C1(OCCO1)C42 (stereo unspecified)
inhibition [1]: 70.5%

Compound: C#CCNCc1ccc(CN2C3C4C5CC6C7C5C3C7C2(O)C64)cc1 (stereo unspecified)
inhibition (INH) [9]: Active
inhibition [1]: 0.6%
Activity [4]: Active
inhibition (INH) [10]: Active
Activity [5]: 43%
IC50 [6]: 56.2 µM
viability at 48 h, 10 µM [7]: 98%
IC50 [8]: 3.8 µM

Compound: Nc1ccc(CN2C3C4C5CC6C7C5C3C7C2(O)C64)cc1 (stereo unspecified)
inhibition [1]: 11.9%
Activity [4]: Active
Activity [5]: 31%
IC50 [6]: > 100 µM
viability at 48 h, 10 µM [7]: 101%
IC50 [8]: > 100 µM

Compound: COCCOC(=O)C1=C(C)NC(C)=C(C(=O)OC(C)C)C1c1cccc([N+](=O)[O-])c1 (stereo unspecified)
inhibition [1]: inactive

Compound: Nc1ccc(C/N=C2/C3C4CC5C6C4C2C6C2(OCCO2)C53)cc1 (stereo unspecified)
inhibition [1]: 63.1%

Further lines, with some results ahead:

inhibition [1]: 26.1%
Compound: ClCc1ccc(CNC23OC4C5C6CC(C7C6C4C72)C53)cc1 (stereo unspecified)

inhibition [1]: inactive
Compound: Nc1ccc(CNC23OC4C5C6CC(C7C6C4C72)C53)cc1 (stereo unspecified)

inhibition [1]: inactive
Compound: NCc1ccc(CNC2C3C4CC5C6C4C2C6C2(OCCO2)C53)cc1 (stereo unspecified)

inhibition [1]: 63.9%
Compound: C#CCNCc1ccc(CNC2C3C4CC5C6C4C2C6C2(OCCO2)C53)cc1 (stereo unspecified)

inhibition [1]: 31.4%
Compound: C#CCNCc1ccc(CNC23OC4C5C6CC(C7C6C4C72)C53)cc1 (stereo unspecified)

inhibition [1]: inactive
inhibition (INH) [2]: Not Active
Compound: C#CCNC12OC3C4C5CC(C6C5C3C61)C42 (stereo unspecified)

inhibition [1]: 32.5%
IC50 [6]: > 100 µM
IC50 [8]: > 100 µM
Compound: c1ccc(CNC23OC4C5C6CC(C7C6C4C72)C53)cc1 (stereo unspecified)
Activity [4]: Active
Activity [5]: 66%
viability at 48 h, 10 µM [7]: 86%
